Results from different studies.
Each line is one published result; the experiments were not run side by side.

SMILES	target or system	test	system	conditions	quantity	result
COc1ccc([C@@]23Oc4cc(OC)cc(OC)c4[C@@]24NC(C)=N[C@@]4(O)[C@H](C(=O)N(C)OC)[C@H]3c2ccccc2)cc1	–	metabolic stability	human, liver microsomes	–	half-life	120 min
NCCNC(=O)O[C@H]1CCC[C@@]2(C1)OOC1(O2)C2CC3CC(C2)CC1C3 (stereo partly drawn)	–	–	male CD-1 mouse, plasma	intravenous, 3 mg/kg	MRT(0-inf)	35.2 min
COCC1=N[C@@]2(O)[C@H](C(=O)N(C)OC)[C@@H](c3ccccc3)[C@]3(c4ccc(OC)cc4)Oc4cc(OC)cc(OC)c4[C@]23N1	–	metabolic stability	human, liver microsomes	1 µM, pH 7.4	half-life	24.8 min
Cn1cc2c3c1C(=O)C(N)=CC3=[N+](C)CC2	HepG2	cell growth or viability, MTT	–	72 h	CC50	1 µM
CN1CCN(S(=O)(=O)c2cc([N+](=O)[O-])ccc2N(CCOS(C)(=O)=O)CCOS(C)(=O)=O)CC1	–	–	female SCID mouse, plasma	intraperitoneal, 25 mg/kg	MRT(0-inf)	25.2 min
CNC(C)Cc1ccc2n[se]nc2c1 (stereo not drawn)	–	metabolic stability	human, liver microsomes	0.5 µM	half-life	> 150 min
CC(C)(N)CNC(=O)O[C@H]1CCC[C@@]2(C1)OOC1(O2)C2CC3CC(C2)CC1C3 (stereo partly drawn)	–	–	male CD-1 mouse, plasma	intravenous, 3 mg/kg	MRT(0-inf)	32.5 min
Cn1cc2c3c1C(=O)C(N)=CC3=NCC2	HepG2	cell growth or viability, MTT	–	72 h	CC50	2 µM
CNC(C)Cc1ccc2c(c1)OCO2 (stereo not drawn)	–	metabolic stability	human, liver microsomes	0.5 µM	half-life	> 150 min
